Results from ChEMBL document CHEMBL1139934, “Synthesis and biological activity of imidazopyridine anticoccidial agents: part I” (Eur J Med Chem, 2007).

Tests used:
Eimeria tenella [1] = assay: Anticococcidal activity against Eimeria tenella in Chick assessed as reduction in oocyte at 25 ppm relative to control; assay type: functional; design: scale not given: the % may be the effect or the level left
Procedure, shortened: (§1)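 Expanded Mini-Assay Coccidiosis (ExMAC) in chickens infected with E. tenella, E. acervulina, E. mitis and E. maxima. Compound given in the feed at the stated ppm. Efficacy for each species is scored 0 to 4 from the percent oocyst reduction relative to an untreated control. Where a compound was tested more than once, all values are reported.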

[2] = biological target: cGMP-dependent protein kinase (Eimeria tenella, UniProt Q8MMZ8); assay: Inhibition of Eimeria tenella cGMP-dependent protein kinase by Ten_K assay
Procedure, shortened: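 Ten_K (Tenella Kinase) assay measuring inhibition of E. tenella PKG enzyme activity. Result expressed as the concentration giving 50% inhibition (IC50, nM). Where a compound was tested more than once, all values are reported.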

Eimeria tenella [3] = assay: Anticococcidal activity against Eimeria tenella in Chick assessed as reduction in oocyte at 12.5 ppm relative to control; assay type: functional; design: scale not given: the % may be the effect or the level left; procedure, shortened: as §1
Eimeria tenella [4] = assay: Anticococcidal activity against Eimeria tenella in Chick assessed as reduction in oocyte at 6.25 ppm relative to control; assay type: functional; design: scale not given: the % may be the effect or the level left; procedure, shortened: as §1
Eimeria acervulina [5] = assay: Anticococcidal activity against Eimeria acervulina in Chick assessed as reduction in oocyte at 25 ppm relative to control; assay type: functional; design: scale not given: the % may be the effect or the level left; procedure, shortened: as §1
Eimeria acervulina [6] = assay: Anticococcidal activity against Eimeria acervulina in Chick assessed as reduction in oocyte at 12.5 ppm relative to control; assay type: functional; design: scale not given: the % may be the effect or the level left; procedure, shortened: as §1
Eimeria acervulina [7] = assay: Anticococcidal activity against Eimeria acervulina in Chick assessed as reduction in oocyte at 6.25 ppm relative to control; assay type: functional; design: scale not given: the % may be the effect or the level left; procedure, shortened: as §1
Eimeria mitis [8] = assay: Anticococcidal activity against Eimeria mitis in Chick assessed as reduction in oocyte at 25 ppm relative to control; assay type: functional; design: scale not given: the % may be the effect or the level left; procedure, shortened: as §1
Eimeria maxima [9] = assay: Anticococcidal activity against Eimeria maxima in Chick assessed as reduction in oocyte at 25 ppm relative to control; assay type: functional; design: scale not given: the % may be the effect or the level left; procedure, shortened: as §1
Eimeria maxima [10] = assay: Anticococcidal activity against Eimeria maxima in Chick assessed as reduction in oocyte at 12.5 ppm relative to control; assay type: functional; design: scale not given: the % may be the effect or the level left; procedure, shortened: as §1
Eimeria maxima [11] = assay: Anticococcidal activity against Eimeria maxima in Chick assessed as reduction in oocyte at 6.25 ppm relative to control; assay type: functional; design: scale not given: the % may be the effect or the level left; procedure, shortened: as §1
Eimeria mitis [12] = assay: Anticococcidal activity against Eimeria mitis in Chick assessed as reduction in oocyte at 12.5 ppm relative to control; assay type: functional; design: scale not given: the % may be the effect or the level left; procedure, shortened: as §1
Eimeria mitis [13] = assay: Anticococcidal activity against Eimeria mitis in Chick assessed as reduction in oocyte at 6.25 ppm relative to control; assay type: functional; design: scale not given: the % may be the effect or the level left; procedure, shortened: as §1

Chain of cGMP-dependent protein kinase (Q8MMZ8 whole entry): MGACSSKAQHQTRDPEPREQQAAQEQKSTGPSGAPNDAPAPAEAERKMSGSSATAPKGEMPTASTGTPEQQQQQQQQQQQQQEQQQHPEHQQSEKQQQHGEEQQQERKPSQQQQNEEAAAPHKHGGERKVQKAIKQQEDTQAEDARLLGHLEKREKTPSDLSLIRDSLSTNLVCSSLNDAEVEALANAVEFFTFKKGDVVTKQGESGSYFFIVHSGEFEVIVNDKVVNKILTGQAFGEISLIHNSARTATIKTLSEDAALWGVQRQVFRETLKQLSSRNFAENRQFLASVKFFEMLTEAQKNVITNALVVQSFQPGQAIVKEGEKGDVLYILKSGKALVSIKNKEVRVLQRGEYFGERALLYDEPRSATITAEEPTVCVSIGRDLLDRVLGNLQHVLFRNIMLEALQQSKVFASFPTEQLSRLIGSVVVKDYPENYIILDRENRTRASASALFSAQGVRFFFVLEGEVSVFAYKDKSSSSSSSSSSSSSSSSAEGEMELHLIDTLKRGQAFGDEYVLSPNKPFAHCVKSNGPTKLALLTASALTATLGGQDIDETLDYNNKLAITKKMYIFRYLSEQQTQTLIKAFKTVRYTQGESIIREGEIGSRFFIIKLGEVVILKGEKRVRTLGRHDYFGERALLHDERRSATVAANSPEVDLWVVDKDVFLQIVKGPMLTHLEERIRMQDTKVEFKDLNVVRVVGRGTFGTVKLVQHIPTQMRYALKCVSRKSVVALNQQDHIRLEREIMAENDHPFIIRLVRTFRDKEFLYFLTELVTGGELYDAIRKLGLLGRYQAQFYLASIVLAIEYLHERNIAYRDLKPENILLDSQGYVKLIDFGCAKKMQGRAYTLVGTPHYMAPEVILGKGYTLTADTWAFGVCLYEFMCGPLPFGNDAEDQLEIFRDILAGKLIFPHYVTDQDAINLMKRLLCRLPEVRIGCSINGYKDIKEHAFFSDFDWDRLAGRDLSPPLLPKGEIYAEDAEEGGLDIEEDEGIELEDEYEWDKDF

IC50 [2] [pM] | SMILES | Activity (Eimeria tenella [1]) [%] | Activity (Eimeria tenella [3]) [%] | Activity (Eimeria tenella [4]) [%] | Activity (Eimeria acervulina [5]) [%] | Activity (Eimeria acervulina [6]) [%] | Activity (Eimeria acervulina [7]) [%] | Activity (Eimeria mitis [8]) [%] | Activity (Eimeria maxima [9]) [%] | Activity (Eimeria maxima [10]) [%] | Activity (Eimeria maxima [11]) [%] | Activity (Eimeria mitis [12]) [%] | Activity (Eimeria mitis [13]) [%]
120 | CN(C)Cc1ccn2c(-c3ccnc(NC4CCCCC4)n3)c(-c3ccc(F)cc3)nc2c1 | 80 | 80 | 80 | 50 | <50 | <50 | 80 | 80 | 80 | 80 | 50 | <50
270 | CN(C)Cc1ccn2c(-c3ccnc(NC(=O)C4CCC4)n3)c(-c3ccc(F)cc3)nc2c1 | 80 | 80 | 80 | 80 | <50 | <50 | 80 | 80 | 80 | <50 | 80 | <50
110 | CN(C)Cc1ccn2c(-c3ccnc(NCc4cc(F)cc(F)c4)n3)c(-c3ccc(F)cc3)nc2c1 | 80 | <50 |  | 80 | <50 |  | <50 | 80 | <50 |  | <50 | 
300 | CN(C)Cc1ccn2c(-c3ccnc(NCCO)n3)c(-c3ccc(F)cc3)nc2c1 | 80 | 50 | <50 | 80 | <50 | <50 | 80 | 80 | 80 | 50 | <50 | <50
300 | CCC(=O)Nc1nccc(-c2c(-c3ccc(F)cc3)nc3cc(CN(C)C)ccn23)n1 | 80 | 80 | <50 | 80 | <50 | <50 | 80 | 80 | 80 |  | <50 | <50
250 | CCCCC(=O)Nc1nccc(-c2c(-c3ccc(F)cc3)nc3cc(CN(C)C)ccn23)n1 | 80 | 50 | < 50 | 80 | 50 | 80 | 80 | 80 | 80 | 80 |  | <50
4390 | CN(C)Cc1ccn2c(-c3ccnc(NC(=O)NC(C)(C)C)n3)c(-c3ccc(F)cc3)nc2c1 |  | 80 |  |  | 80 |  |  |  | 80 |  | 80 | 
230 | CCNc1nccc(-c2c(-c3ccc(F)cc3)nc3cc(CN(C)C)ccn23)n1 | 80 | 80 | <50 | 80 | 80 |  | 80 | 80 | 80 | 80 | <50 | <50
66 | CN(C)Cc1ccn2c(-c3ccnc(NCc4ccc(F)cc4)n3)c(-c3ccc(F)cc3)nc2c1 | 80 | <50 |  | 80 | <50 |  | 80 | 80 | <50 |  | <50 | 
60 | CN(C)Cc1ccn2c(-c3ccnc(NCc4c(F)cccc4F)n3)c(-c3ccc(F)cc3)nc2c1 | 50 | <50 | <50 | <50 | <50 | <50 | 80 | 80 | 80 | 50 | <50 | <50
210 | CN(C)Cc1ccn2c(-c3ccnc(NC(=O)C4CCCC4)n3)c(-c3ccc(F)cc3)nc2c1 | 80 | 80 | < 50 | 80 | <50 | <50 | 80 |  |  |  | 80 | <50
220 | CN(C)Cc1ccn2c(-c3ccnc(NC4CCC4)n3)c(-c3ccc(F)cc3)nc2c1 | 80 | 80 | 80 | 80 | 80 | <50 | 80 | 80 | 80 | 50 | 50 | <50
420 | CN(C)Cc1ccn2c(-c3ccnc(NC(=O)C4CC4)n3)c(-c3ccc(F)cc3)nc2c1 | 80 | 80 | 50 | 80 | 80 | 80 | 80 | 50 | 80 | <50 | 80 | <50
230 | Cc1cc(-c2nc3cc(CN(C)C)ccn3c2-c2ccnc(N)n2)ccc1F | 80 | 80 | 80 | 80 | 80 | 80 | 80 |  |  |  | 80 | 80
450 | COC(=O)Nc1nccc(-c2c(-c3ccc(F)cc3)nc3cc(CN(C)C)ccn23)n1 | 80 | 80 |  | 80 | 80 |  | <50 | 80 | 80 |  | <50 | 
100 | CN(C)Cc1ccn2c(-c3ccnc(N)n3)c(-c3ccc(F)cc3F)nc2c1 | 80 | 100 | 80 | 100 | 100 | 100 | 80 |  |  |  | 80 | 50
102 | CN(C)Cc1ccn2c(-c3ccnc(NC4CCCC4)n3)c(-c3ccc(F)cc3)nc2c1 |  | 80 | 80 |  | 80 | 80 |  |  | 80 | <50 | 80 | 50
630 | CCCC(=O)Nc1nccc(-c2c(-c3ccc(F)cc3)nc3cc(CN(C)C)ccn23)n1 |  | 80 | <50 |  | 80 | <50 |  |  | 80 | 80 | 80 | <50
 | CCCNc1nccc(-c2c(-c3ccc(F)cc3)nc3cc(CN(C)C)ccn23)n1 |  | 80 |  |  | 80 |  |  |  | 80 |  | 80 | 
450 | CN(C)Cc1ccn2c(-c3ccnc(NC=O)n3)c(-c3ccc(F)cc3)nc2c1 |  | 80 | 80 |  | 80 | 80 |  |  | 80 | 80 | 50 | <50
330 | CN(C)Cc1ccn2c(-c3ccnc(NCCCO)n3)c(-c3ccc(F)cc3)nc2c1 |  | 80 | 80 |  | 80 | <50 |  |  | 80 | 80 | 80 | <50
410 | CN(C)Cc1ccn2c(-c3ccnc(N)n3)c(-c3ccc(Cl)cc3)nc2c1 | 80 | <50 |  | 50 | <50 |  | 50 |  |  |  | <50 | 
400 | CN(C)Cc1ccn2c(-c3ccnc(Nc4ccccn4)n3)c(-c3ccc(F)cc3)nc2c1 | 80 | 80 |  | <50 | <50 |  | 80 | 80 | 50 |  | 80 | 

SMILES | IC50 [2] [pM] | Activity (Eimeria tenella [1]) [%] | Activity (Eimeria tenella [3]) [%] | Activity (Eimeria tenella [4]) [%] | Activity (Eimeria acervulina [5]) [%] | Activity (Eimeria acervulina [6]) [%] | Activity (Eimeria acervulina [7]) [%] | Activity (Eimeria mitis [8]) [%] | Activity (Eimeria maxima [9]) [%] | Activity (Eimeria maxima [10]) [%] | Activity (Eimeria maxima [11]) [%] | Activity (Eimeria mitis [12]) [%] | Activity (Eimeria mitis [13]) [%]
CN(C)Cc1ccn2c(-c3ccnc(N)n3)c(-c3ccc(F)cc3)nc2c1 | 230 | 80 | 80 | <50 | 80 | <50 | <50 | 80 | 80 | 80 | 80 | 80 | <50
